Results of several laboratories.
FAP: Prolyl endopeptidase FAP (FAP, Homo sapiens, UniProt Q12884)
SRC: Proto-oncogene tyrosine-protein kinase Src (SRC, Homo sapiens, UniProt P12931)

| SMILES | target | read-out | action | method | tested at | inhibition [%] |
| --- | --- | --- | --- | --- | --- | --- |
| Cn1cc(-c2cc(F)cc(N3CCn4c(cc5c4CCCC5)C3=O)c2CO)cc(Nc2ccc(N3CCN(C4COC4)CC3)cn2)c1=O | Serine/threonine-protein kinase Sgk2 (SGK2, Homo sapiens, UniProt Q9HBY8) | enzyme activity | inhibitor |  | 0.1 µM | 12 |
| CCOC(=O)c1ccc(OC(=O)CCCCCNC(=N)N)cc1 | Stromelysin-2 (Homo sapiens, UniProt P09238) | enzyme activity | inhibitor |  | 10 µM | 12 |
| O=C(Nc1cccnn1)N1CCN([C@@H]2CCOc3cc(C(F)(F)F)ccc32)CC1 | C-X-C chemokine receptor type 4 (CXCR4, Homo sapiens, UniProt P61073) | cell-free assay |  |  | 20 µM | -21 |
| CN(C)C(=O)COC(=O)Cc1ccc(OC(=O)c2ccc(NC(=N)N)cc2)cc1 | FAP | enzyme activity | inhibitor |  | 10 µM | 30 |
| C#Cc1n[nH]c2c(-c3cn([C@@H](C)c4ccccc4)c(=O)[nH]c3=O)cc(F)cc12 | SRC | enzyme activity | inhibitor |  | 0.1 µM | 8.4 |
| N#C[C@@H]1CC(F)(F)CN1C(=O)CNC(=O)c1ccnc2ccccc12 | FAP | enzyme activity | inhibitor |  | 1 nM | 1 |
| Cn1cc(-c2cccc(N3CCc4c(sc5c4CC(C)(C)C5)C3=O)c2CO)cc(Nc2ccncn2)c1=O | 5'-AMP-activated protein kinase catalytic subunit alpha-2 (PRKAA2, Homo sapiens, UniProt P54646) | enzyme activity | inhibitor |  | 1 µM | 5 |
| C#Cc1n[nH]c2c(-c3cn([C@@H](C)c4ccccn4)c(=O)[nH]c3=O)cc(F)cc12 | SRC | enzyme activity | inhibitor |  | 0.1 µM | 12.9 |
| C=CCn1c2cc(OC(=O)CCCCN3CCN(Cc4cccc(Cl)c4)CC3)ccc2c2ccnc(C)c21 | Acetylcholinesterase (ACHE, Homo sapiens, UniProt P22303) | enzyme activity | inhibitor | Ellman | 1 µM | 48.1 |
